For experiment [1], the target named is T1, D(2) dopamine receptor (Rattus norvegicus, UniProt P61169). In words: Compound was tested for its binding affinity towards dopamine receptor D2 by using [3H]domperidone as radioligand. The essentials:
(§1)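 Rat striatal membranes from frozen tissue, washed and resuspended in 50 mM Tris-HCl with 120 mM NaCl, 5 mM KCl, 2 mM CaCl2, 1 mM MgCl2 (pH 7.4 at 37 °C). Competition binding used [3H]SCH-23390 for D1 and [3H]domperidone for D2. IC50 ± SEM from duplicate or triplicate determinations.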

The target of experiment [2] is Glutamate receptor ionotropic, NMDA 2C (Rattus norvegicus, UniProt Q00961). The experiment in a line: (§2) Compound was tested for its affinity towards PCP receptor in rat brain membrane [3H]MK-801 as radioligand. Format: cell membranes.
Glutamate receptor ionotropic, NMDA 2C, sequence (Q00961 whole entry): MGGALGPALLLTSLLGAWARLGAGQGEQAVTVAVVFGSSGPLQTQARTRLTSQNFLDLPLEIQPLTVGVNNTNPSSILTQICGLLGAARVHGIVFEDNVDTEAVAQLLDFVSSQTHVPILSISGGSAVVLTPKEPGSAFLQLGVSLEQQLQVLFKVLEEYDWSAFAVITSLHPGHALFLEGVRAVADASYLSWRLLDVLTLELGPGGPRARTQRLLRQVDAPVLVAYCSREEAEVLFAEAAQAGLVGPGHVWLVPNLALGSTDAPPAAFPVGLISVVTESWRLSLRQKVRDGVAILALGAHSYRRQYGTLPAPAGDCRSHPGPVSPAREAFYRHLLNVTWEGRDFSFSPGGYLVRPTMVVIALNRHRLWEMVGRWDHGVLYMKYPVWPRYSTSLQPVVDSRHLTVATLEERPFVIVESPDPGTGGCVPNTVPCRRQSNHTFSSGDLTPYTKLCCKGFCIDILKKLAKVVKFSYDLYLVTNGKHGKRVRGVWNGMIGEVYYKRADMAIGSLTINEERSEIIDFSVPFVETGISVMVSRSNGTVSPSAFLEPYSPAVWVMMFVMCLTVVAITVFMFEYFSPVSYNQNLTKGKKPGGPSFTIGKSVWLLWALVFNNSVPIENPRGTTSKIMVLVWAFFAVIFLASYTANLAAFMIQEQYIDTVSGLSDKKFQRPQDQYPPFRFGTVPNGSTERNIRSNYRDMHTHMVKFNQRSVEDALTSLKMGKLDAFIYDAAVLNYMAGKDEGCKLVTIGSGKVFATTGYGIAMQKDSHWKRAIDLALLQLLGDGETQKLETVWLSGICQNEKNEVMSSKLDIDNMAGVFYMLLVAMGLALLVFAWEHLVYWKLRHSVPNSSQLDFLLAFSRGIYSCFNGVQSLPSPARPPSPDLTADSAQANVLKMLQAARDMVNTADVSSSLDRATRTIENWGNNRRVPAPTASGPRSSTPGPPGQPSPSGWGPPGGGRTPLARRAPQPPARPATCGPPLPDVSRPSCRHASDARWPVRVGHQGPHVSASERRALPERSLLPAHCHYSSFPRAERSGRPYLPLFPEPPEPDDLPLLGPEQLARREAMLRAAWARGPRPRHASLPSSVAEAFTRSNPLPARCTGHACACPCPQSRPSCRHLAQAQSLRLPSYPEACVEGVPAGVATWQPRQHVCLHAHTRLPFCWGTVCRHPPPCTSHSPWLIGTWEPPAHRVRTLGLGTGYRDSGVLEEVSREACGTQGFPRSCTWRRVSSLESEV
The target in experiment [3] is T1, D(2) dopamine receptor. In words: Compound was tested for its binding affinity towards Dopamine receptor D2 by using [3H]domperidone as radioligand.
Experiment [4] concerns the target T2, D(1A) dopamine receptor (Rattus norvegicus, UniProt P18901). The experiment in a line: Binding affinity towards Dopamine receptor D1 in rat membranes using [3H]SCH-23390 as radioligand. It is filed as cell membranes.
For experiment [5], the target named is T2, D(1A) dopamine receptor. In words: Binding affinity determined in radioreceptor binding assay by using [3H]SCH-23390 radioligand against dopamine receptor D1. In outline:
as §1

The species entered for the next experiment is Rattus norvegicus. The description is as §2.

T2 sequence (P18901 whole entry): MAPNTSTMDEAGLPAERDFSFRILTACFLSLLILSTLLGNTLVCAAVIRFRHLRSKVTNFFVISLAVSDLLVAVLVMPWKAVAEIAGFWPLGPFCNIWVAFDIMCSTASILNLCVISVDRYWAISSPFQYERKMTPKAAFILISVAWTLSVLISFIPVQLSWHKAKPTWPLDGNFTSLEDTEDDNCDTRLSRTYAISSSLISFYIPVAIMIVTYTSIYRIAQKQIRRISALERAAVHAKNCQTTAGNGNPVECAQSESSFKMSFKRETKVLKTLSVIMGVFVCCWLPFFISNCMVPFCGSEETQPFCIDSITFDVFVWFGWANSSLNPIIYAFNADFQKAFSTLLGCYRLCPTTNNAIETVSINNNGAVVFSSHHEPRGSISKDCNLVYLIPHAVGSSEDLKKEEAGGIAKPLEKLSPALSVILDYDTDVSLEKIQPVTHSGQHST
T1 sequence (P61169 whole entry): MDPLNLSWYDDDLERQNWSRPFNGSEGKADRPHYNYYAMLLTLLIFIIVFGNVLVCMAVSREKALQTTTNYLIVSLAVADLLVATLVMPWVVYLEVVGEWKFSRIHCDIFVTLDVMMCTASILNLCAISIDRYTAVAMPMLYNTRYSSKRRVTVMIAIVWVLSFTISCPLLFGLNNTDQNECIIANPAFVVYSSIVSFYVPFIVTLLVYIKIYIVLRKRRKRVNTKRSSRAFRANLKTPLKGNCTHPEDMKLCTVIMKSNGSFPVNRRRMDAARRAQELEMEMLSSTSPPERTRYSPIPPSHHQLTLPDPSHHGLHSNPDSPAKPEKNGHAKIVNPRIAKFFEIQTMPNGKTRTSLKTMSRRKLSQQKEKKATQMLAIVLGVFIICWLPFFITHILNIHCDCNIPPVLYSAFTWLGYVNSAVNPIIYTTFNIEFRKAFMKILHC

As a reminder, the IC50 is the concentration at which inhibition is half-maximal. A high value points to lower potency. With `c1ccc(N2CCN(CCCc3ccc4ccccc4c3)CC2)cc1`, the half-maximal inhibitory concentration (IC50) at D(2) dopamine receptor [1] was 160 nM; in experiment [2], greater than 10000 nM.
In the case of `c1ccc(CCCN2CCC(c3ccccc3)CC2)cc1`, the IC50 on D(2) dopamine receptor [3] was 335 nM; at D(1A) dopamine receptor [4], greater than 10000 nM; in experiment [2], greater than 10000 nM.
`c1ccc(CCCCCN2CCC(c3ccccc3)CC2)cc1`: the IC50 on D(1A) dopamine receptor [5] is greater than 10000 nM; at D(2) dopamine receptor [1] it was 210 nM; in experiment [2] it was greater than 10000 nM.
In the case of `OC1(c2ccccc2)CCN(CCCc2ccccc2)CC1`, the half-inhibitory concentration (IC50) at D(2) dopamine receptor [3] is 1250 nM; in the experiment listed under Rattus norvegicus, greater than 10000 nM; at D(1A) dopamine receptor [4], greater than 10000 nM.
Regarding `c1ccc(CCCCN2CCC(c3ccccc3)CC2)cc1`, the half-inhibitory concentration (IC50) is 165 nM at D(2) dopamine receptor [3], greater than 10000 nM in the experiment filed under Rattus norvegicus and greater than 10000 nM on D(1A) dopamine receptor [4].
Turning to `c1ccc(CCCCN2CCN(c3ccccc3)CC2)cc1`, the figures for the 50% inhibitory concentration (IC50) (on D(2) dopamine receptor [1]; on D(1A) dopamine receptor [4]; in experiment [2]) were 45 nM, 2820 nM and greater than 10000 nM, respectively.

(Values after ChEMBL document CHEMBL1125220 (J Med Chem, 1991).)
